What all share (type): functional
The subject of assay [1] is Mycobacterium tuberculosis. Briefly: Antitubercular activity against Mycobacterium tuberculosis harboring DprE1 p116S mutant assessed as reduction in bacterial growth incubated for 14 days. The conditions noted are these: time 14 day. The essentials:
(§1)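 Strains were H37Rv, the fluoroquinolone-resistant GyrA G88C mutant, and the dprE1 P116S and C387S mutants. All were cultured in standard Middlebrook 7H9 with ADC supplement.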

Assay [2] concerns Mycobacterium tuberculosis. The experiment in a line: Antitubercular activity against moxifloxacin-resistant Mycobacterium tuberculosis assessed as reduction in bacterial growth incubated for 14 days. To be noted: 336 h, time 14 day. The gist of the method:
as §1

The subject of assay [3] is Mycobacterium tuberculosis. The experiment in a line: Antitubercular activity against Mycobacterium tuberculosis harboring DprE1 C387S mutant assessed as reduction in bacterial growth incubated for 14 days. The conditions noted are these: time 14 day. The essentials: as §1

In brackets after ≈: the same amount, converted by molar mass.

The term MIC90 denotes an inhibitory concentration at the 90% level, which refers to growth in some studies and to a panel of isolates in others. As to `O=C(NCCc1ccc(C(F)(F)F)cc1)c1c[nH]c2c([N+](=O)[O-])cc(C(F)(F)F)cc2c1=O`, the figures for the MIC90 in assay [1], in assay [2] and in assay [3] were 0.5 µM (≈ 0.237 µg/mL), 0.9 µM (≈ 0.426 µg/mL) and 54.2 µM (≈ 25.7 µg/mL), respectively.
With `O=C(NCCc1ccc(F)cc1)c1c[nH]c2c([N+](=O)[O-])cc(C(F)(F)F)cc2c1=O`, the MIC90 in assay [1] is 1 µM (≈ 0.423 µg/mL); in assay [2], 1.9 µM (≈ 0.804 µg/mL); in assay [3], >62 µM.
For `O=C(NCCc1ccc(Cl)cc1)c1c[nH]c2c([N+](=O)[O-])cc(C(F)(F)F)cc2c1=O` the same measures were 17 µM (≈ 7.48 µg/mL), 1.9 µM (≈ 0.836 µg/mL) and 44.8 µM (≈ 19.7 µg/mL).
For `NNC(=O)c1ccncc1` [ISONIAZID] the same measures were 2 µM (≈ 0.274 µg/mL), 3.6 µM (≈ 0.494 µg/mL) and 3.3 µM (≈ 0.453 µg/mL).
For `COc1c(N2C[C@@H]3CCCN[C@@H]3C2)c(F)cc2c(=O)c(C(=O)O)cn(C3CC3)c12` [MOXIFLOXACIN], in that order: 0.1 µM (≈ 0.0401 µg/mL), 6.3 µM (≈ 2.53 µg/mL) and 0.05 µM (≈ 0.0201 µg/mL).
